# rCAG binder: binds r(CAG) RNA repeats; r(CAG) RNA repeat, TO-PRO-1 dye displacement fluorescence; inhibition, % at 3 µM; 1.3% of 370,000 active; AID 651821;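 active = inhibition above the plate cutoff, the mean of all test compounds on that plate plus 3 SD, cut at about 35% in these data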;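 also: higher means more dye released from RNA so lower well fluorescence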
# ARFGAP1 inh: inhibitors of rat ARFGAP1; Q62848; Arfgap1-stimulated ARF1 GTP hydrolysis, GDP FP detection; inhibition, % at 16.5 µM; 0.26% of 360,000 active; AID 651572;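 active = inhibition above a per-plate limit, mean inhibition of low control wells plus 3 SD, cut at about 25% in these data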
# Target sequence (Q62848 1-136 limits assumed): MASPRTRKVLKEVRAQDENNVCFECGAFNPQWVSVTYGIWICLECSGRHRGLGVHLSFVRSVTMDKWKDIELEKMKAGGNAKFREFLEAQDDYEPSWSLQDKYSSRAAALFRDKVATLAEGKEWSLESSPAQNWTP
#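 System: truncated rat Arfgap1 GAP domain / Benchmarks: high control wells lacking Arfgap1, low control full reaction with DMSO / Times: compound-enzyme preincubation 20 min, reaction 120 min, detection 60 min, 25 °C / Repeats: one replicate per compound / Also added: human ARF1(Δ1-17)-GTP substrate / Measured by: Tracer-displacement fluorescence polarization with EDTA stop, 620/688 nm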
# NadD inh: inhibitors of Staphylococcus aureus NadD | AID 602399 | inhibition, % at 20 µM | purified NadD enzyme, colorimetric absorbance read-out | 0.78% of 360,000 active; in the data active = inhibition above about 26%
# ASAP1 GAP inh: inhibitors of human ASAP1 ArfGAP activity; ASAP1-stimulated ARF1 GTP hydrolysis, GDP FP detection; inhibition, % at 16.5 µM; 0.19% of 360,000 active; AID 624377; in the data active = inhibition above about 25%
# Target sequence (Q9ULH1 325-724 limits assumed): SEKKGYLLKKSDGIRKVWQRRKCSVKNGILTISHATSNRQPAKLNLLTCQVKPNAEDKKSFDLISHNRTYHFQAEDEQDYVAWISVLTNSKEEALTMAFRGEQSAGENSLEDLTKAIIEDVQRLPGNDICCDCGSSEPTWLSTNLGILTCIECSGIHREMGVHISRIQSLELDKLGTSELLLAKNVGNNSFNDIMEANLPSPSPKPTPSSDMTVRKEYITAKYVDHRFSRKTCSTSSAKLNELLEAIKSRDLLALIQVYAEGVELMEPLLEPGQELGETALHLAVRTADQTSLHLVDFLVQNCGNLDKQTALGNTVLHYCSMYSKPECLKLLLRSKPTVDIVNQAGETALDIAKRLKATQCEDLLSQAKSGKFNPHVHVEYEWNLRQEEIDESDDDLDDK
# rCAG bind conf: r(CAG) RNA repeat binding, confirmation; 70% of 4,300 active; inhibition, % at 3 µM; AID 652065; TO-PRO-1 dye displacement fluorescence; shares compounds with rCAG binder;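 active = inhibition above a per-plate cutoff, the mean inhibition of sample wells plus 3 SD, cut at about 35% in these data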;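 also: loss of TO-PRO-1 fluorescence as compound displaces dye from 1x1 AA loop RNA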
# dCAG dye counter: disrupts DNA CAG TO-PRO-1 complex, flagging rCAG hits; AID 652068; inhibition, % at 3 µM; 94% of 4,300 active; shares compounds with rCAG binder; d(CAG) DNA oligo TO-PRO-1 dye displacement, fluorescence;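 active = inhibition above its plate's cutoff, the mean test-well inhibition plus 3 SD, cut at about 4.8% in these data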;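 also: hits displace the dye from DNA and so lower well fluorescence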
# dCAG dye DR: counter-screen for rCAG binders: inhibitors of DNA CAG TO-PRO-1 complex; shares compounds with rCAG binder; IC50, µM; 20% of 250 active; DNA CAG/GTC duplex TO-PRO-1 dye displacement fluorescence; in the data active = IC50 below about 10 µM
# Numbers stand for hits; – = inactive; · = no result shown. Compounds with a hit are over-represented: about 2.2% of the library has one in this group of screens.
SMILES,rCAG binder,ARFGAP1 inh,NadD inh,ASAP1 GAP inh,rCAG bind conf,dCAG dye counter,others
CCc1nnc(NC(=O)c2ccc(S(=O)(=O)N3CCCC(C)C3)cc2)o1 (stereo not drawn),–,–,–,–,·,·,
Nc1nc(-c2ccccc2)c(N=Nc2cccc3ccccc23)s1,35,–,–,–,–,18,
O=C(c1cc(C2CCCCN2C(=O)CCCc2ccccc2)on1)N1CCOCC1 (stereo not drawn),–,–,–,–,·,·,
CCc1cccc(NC(=O)CSc2nnc(Cc3ccc(OC)cc3)c(=O)[nH]2)c1,46,–,–,–,42,9.3,
CCc1cc(=O)oc2cc(OCC(=O)O)c(Cl)cc12,–,–,–,–,·,·,
Cc1cc(Nc2ccc(Br)cc2)nc(-c2ccccc2O)n1,38,–,–,–,–,–,
COc1cc(/C=C2\S/C(=N/S(=O)(=O)c3ccc(C)cc3)NC2=O)c([N+](=O)[O-])cc1OC,86,–,–,–,84,51,
N#Cc1c(Cl)c(Cl)c2nnc(-c3ccc(Br)cc3)n2c1Cl,44,–,·,–,40,11,
CCOc1ccc(NC(=NCc2ccc3c(c2)OCO3)SC2CC(=O)N(c3ccc(C(=O)O)cc3)C2=O)cc1 (stereo not drawn),78.3,–,–,–,84.8,54.3,
CC1(C(=O)NS(=O)(=O)c2cccc(Cl)c2)CCN1C(=O)C1(c2ccc(Cl)cc2)CC1 (stereo not drawn),43.1,–,–,–,44.8,9.8,
O=C(Nc1ccc2ncccc2c1)c1cc(-c2ccc(Cl)cc2)nc2ccccc12,–,·,·,·,·,·,
COc1ccc(S[C@]2(C(=O)N3CCN(C(C)=O)CC3)CC(=O)N(C(=O)c3ccccc3)[C@@H]2c2ccc(OC)cc2)cc1,–,·,·,·,·,·,
COc1ccccc1/C=C1\SC(=S)N(CCC(=O)Nc2ccc(C(=O)O)c(O)c2)C1=O,91,–,–,–,85,59,
COc1ccc(/C=C2\SC(=O)N(CC(=O)NNC(=O)c3ccccc3O)C2=O)cc1OC,51,–,–,–,46,16,
CC(C)CC1NC(=O)c2ccc(Cl)cc2-n2c1nc1ccc(Cl)cc1c2=O (stereo not drawn),–,–,·,–,·,·,
COc1ccc2c(c1)c(=O)oc1cc(OCC(=O)N3CCC(C)CC3)ccc12,·,·,–,·,·,·,
O=C(COc1ccccc1[N+](=O)[O-])Nc1ccc(NC(=O)c2cc3ccccc3o2)cc1,–,–,–,–,·,·,
CC(C)NC(=O)Nc1ccc2c(c1)C(=O)N([C@H](C)CO)C[C@H](C)[C@@H](CN(C)S(=O)(=O)c1ccccc1)O2,–,–,–,–,·,·,
Cc1ccc(S(=O)(=O)/N=C2\C=C(NS(=O)(=O)c3ccccc3)C(=O)c3ccccc32)c(C)c1,54,–,32,–,86,58,
CCNC(=S)NNC(=O)CSc1nc2ccccc2c(=O)n1-c1ccc(Cl)cc1,–,·,·,·,·,·,
Cc1ccccc1N(C)S(=O)(=O)c1nnc(NC(=O)c2ccccc2F)s1,–,–,–,–,·,·,
Cc1ccc(S(=O)(=O)/N=C2/NC(=O)/C(=C/c3cc([N+](=O)[O-])ccc3O)S2)cc1,88,–,–,–,67,25,
CC(C)c1ccc(/C=N/n2c(COc3ccccc3)n[nH]c2=S)cc1,36,–,–,–,48,11,
NC(=O)C12NC(Cc3ccccc31)c1ccccc12 (stereo not drawn),–,–,·,–,·,·,
COc1ccc(S(=O)(=O)NC(=O)C2(C)CCN2C(=O)CC2CCCC2)cc1 (stereo not drawn),–,–,–,–,·,·,
SMILES,rCAG binder,ARFGAP1 inh,NadD inh,ASAP1 GAP inh,rCAG bind conf,dCAG dye counter,others
Cc1ccccc1N1CCN(S(=O)(=O)c2nnc(NC(=O)c3ccco3)s2)CC1,43,–,–,–,72,26,dCAG dye DR=–
Nc1ccn([C@@H]2O[C@H](C(=O)N[C@H](Cc3ccccc3)C(=O)NCc3cccc4c3OCO4)[C@@H](O)[C@H]2O)c(=O)n1,–,–,·,–,·,·,
CSCC[C@H](NC(=O)c1cc2c([nH]c3ccccc32)c(-c2ccccc2)n1)C(=O)O,55,–,–,–,50,14,
O=C(O)[C@@H]1CCCN1C(=O)c1ccccc1N1C(=O)[C@@H]2Cc3c([nH]c4ccccc34)C(c3cccc(Cl)c3)N2C1=O (stereo partly drawn),35,–,–,–,49,13,
COc1ccc2nc(N3C(=O)C(O)=C(C(=O)c4ccco4)C3c3ccccc3OC)sc2c1 (stereo not drawn),39,–,–,–,57,21,
O=C(O)[C@@H]1C[C@@H](O)CN1,–,–,·,–,·,·,
Fc1ccccc1-c1n[nH]c(=S)n1N=Cc1ccc(OCc2ccccc2)cc1,70.3,·,·,·,58.0,19.5,
CCC[C@@H](/C=C/C(=O)OC(C)(C)C)Sc1ccccc1OC,–,·,·,·,·,·,
O=C(O)c1ccccc1-c1ccccc1C(=O)Nc1ccc2c(c1)C(=O)c1ccccc1-2,59.5,–,–,–,67.8,26.1,
O=S(=O)(Nc1nc2ccccc2nc1NCC1CCCO1)c1cc(Cl)ccc1Cl (stereo not drawn),71,–,–,–,49,14,
Cc1nn(-c2ccc(F)cc2)c(Cl)c1/C=C(\CC(=O)O)c1nc2ccccc2s1,38,–,–,–,45,11,
C[C@@H]1CN([C@@H](C)CO)C(=O)CCCn2cc(nn2)CO[C@H]1CN(C)C(=O)C1CCCCC1,–,–,·,–,·,·,
CCOC(=O)[C@@]12CCCC3=C1N(CCC3)C(=O)[C@H]2CC(=O)NCc1ccc(C)o1,–,·,·,·,·,·,
CN(CCc1ccccc1)C(=O)c1[nH]c(C(F)(F)F)nc1-c1ccccc1,–,–,–,–,·,·,
CN(C(=O)CSc1nc(-c2ccc(C(C)(C)C)cc2)c(C#N)c(=O)[nH]1)C1CCCCC1,70,–,–,–,84,50,
Cc1ccc(S(=O)(=O)N2[C@@H](c3ccccc3)C(C(=O)O)=CC[C@H]2c2cccc(Cl)c2)cc1,–,–,–,–,·,·,
O=C(N/N=C/c1ccc([N+](=O)[O-])o1)c1sc2ccccc2c1Cl,36,–,–,–,39,18,
CC(=O)O[C@@H]1C=C[C@@H](C#Cc2ccc(C(C)(C)C)cc2)O[C@@H]1COC(=O)NCc1ccccc1,–,–,·,–,·,·,
CCOC(=O)N1CCN(C(=O)C[C@H]2C[C@@]3(C(=O)OC)C(=C[C@H](COCc4ccccc4)O[C@@H]3C)N(Cc3ccccc3)C2=O)CC1,–,·,·,·,·,·,
S=c1[nH]nc(COc2ccccc2)n1/N=C/c1ccc(Br)cc1,–,–,–,–,·,·,
N#Cc1ccc(N2C(=O)[C@@H]3C(C(=O)C(c4ccccc4)c4ccccc4)=NN[C@@H]3C2=O)cc1,61.1,–,–,–,–,11.5,
COC(=O)c1c(NS(=O)(=O)Cc2ccccc2)sc2c1CCCC2,48,–,–,–,47,16,
COC(=O)CCC1NC(=O)C(Cc2c[nH]c3ccccc23)NC(=O)C2CC(=O)OC(C)C(NC(=O)C(C)NC(=O)C3CCCN3C(=O)C3CCCN3C(=O)C(C)NC(C)=O)C(=O)NC(CC(C)C)C(=O)NC(CCCCNC(=O)CCC(C(=O)NC(Cc3ccc(O)cc3)C(=O)O)NC1=O)C(=O)NC(Cc1c[nH]c3ccccc13)C(=O)N1CCCC1C(=O)NC(CO)C(=O)N2 (stereo not drawn),–,·,·,·,·,·,
COc1ccccc1Nc1nc2ccccc2n2cnnc12,77,–,–,–,–,–,
